# Reference: ChEMBL document CHEMBL2146441, “2,6-Disubstituted imidazo[2,1-b][1,3,4]thiadiazoles: search for anticancer agents” (2012)
# Tests used:
# Type in all cases: functional
# [1] = system: NCI-H460; assay: Cytotoxicity against human NCI-H460 cells assessed as cell growth at 10^-4 M after 48 hrs by SRB assay; settings: NCI-H460, 48 h, read-out: Activity
# [2] = system: KM12; assay: Cytotoxicity against human KM12 cells assessed as cell growth at 10^-7 M after 48 hrs by SRB assay; settings: KM12, 48 h, read-out: Activity
# [3] = system: OVCAR-3; assay: Cytotoxicity against human OVCAR3 cells assessed as cell growth at 10^-4 M after 48 hrs by SRB assay; settings: OVCAR-3, 48 h, read-out: Activity
# [4] = system: ACHN; assay: Cytotoxicity against human ACHN cells assessed as cell growth at 10^-8 M after 48 hrs by SRB assay; settings: read-out: Activity
# In short: (§1)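 NCI-60 screen: lines kept in RPMI 1640 with 5% FBS, seeded at 5000–40,000 cells/well by doubling time, preincubated 24 h at 37 °C in 5% CO2. Time-zero plates TCA-fixed at drug addition. DMSO stocks diluted in medium, 48 h exposure. Fixation in cold TCA (final 10% adherent, 16% suspension), 0.4% SRB stain, solubilised in 10 mM Tris base, A515. Percent growth computed against control and time-zero.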
# [5] = system: CAKI-1; assay: Cytotoxicity against human Caki1 cells assessed as cell growth at 10^-4 M after 48 hrs by SRB assay; settings: CAKI-1, 48 h, read-out: Activity; in short: as §1
# [6] = system: SNB-19; assay: Cytotoxicity against human SNB19 cells assessed as cell growth at 10^-4 M after 48 hrs by SRB assay; settings: SNB-19, 48 h, read-out: Activity
# [7] = system: HOP-62; assay: Growth inhibition of human HOP62 cells after 48 hrs by SRB assay; settings: HOP-62, 48 h
# In short: (§2)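 Adherent NCI-60 lines grown in RPMI 1640 with 5% FBS, seeded at 5000–40,000 cells/well, and preincubated 24 h at 37 °C, 5% CO2. Compound, stocked in DMSO, given either once at 10^-5 M or at five 10-fold dilutions for 48 h. Cells fixed with cold TCA (final 10%), stained with 0.4% SRB, and read at 515 nm. GI50 taken as 50% reduction in net protein increase versus time-zero and control plates.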
# [8] = system: OVCAR-8; assay: Cytotoxicity against human OVCAR8 cells assessed as cell growth at 10^-6 M after 48 hrs by SRB assay; settings: OVCAR-8, 48 h, read-out: Activity
# [9] = system: DU-145; assay: Cytotoxicity against human DU145 cells assessed as cell growth at 10^-6 M after 48 hrs by SRB assay; settings: DU-145, 48 h, read-out: Activity; in short: as §1
# [10] = system: HOP-62; assay: Cytotoxicity against human HOP62 cells assessed as cell growth at 10^-8 M after 48 hrs by SRB assay; settings: HOP-62, 48 h, read-out: Activity
# In short: (§3)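 NCI-60 five-dose screen. Cells were grown in RPMI 1640 with 5% FBS and seeded at 5000–40,000 cells/well according to doubling time. They were pre-incubated 24 h at 37 °C in 5% CO₂, and time-zero (Tz) plates were TCA-fixed at drug addition. Five 10-fold dilutions of DMSO stock were applied for 48 h. Read-out was SRB staining, 515 nm absorbance, with percent growth calculated versus Tz and untreated control.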
# [11] = system: SF-295; assay: Growth inhibition of human SF295 cells after 48 hrs by SRB assay; settings: SF-295, 48 h; for CC50: read-out: LC50 (the source's name); in short: as §2
# [12] = system: NCI-H522; assay: Cytotoxicity against human NCI-H522 cells assessed as cell growth at 10^-7 M after 48 hrs by SRB assay; settings: NCI-H522, 48 h, read-out: Activity
# [13] = system: LOX IMVI; assay: Cytotoxicity against human LOXIMVI cells assessed as cell growth at 10^-4 M after 48 hrs by SRB assay; settings: read-out: Activity
# [14] = system: HCT-116; assay: Cytotoxicity against human HCT116 cells assessed as cell growth at 10^-8 M after 48 hrs by SRB assay; settings: HCT-116, 48 h, read-out: Activity; in short: as §3
# [15] = system: SF-295; assay: Cytotoxicity against human SF295 cells assessed as cell growth at 10^-4 M after 48 hrs by SRB assay; settings: SF-295, 48 h, read-out: Activity
# [16] = system: HCC 2998; assay: Cytotoxicity against human HCC2998 cells assessed as cell growth at 10^-8 M after 48 hrs by SRB assay; settings: HCC 2998, 48 h, read-out: Activity; in short: as §3
# [17] = system: NCI-H226; assay: Cytotoxicity against human NCI-H226 cells assessed as cell growth at 10^-8 M after 48 hrs by SRB assay; settings: NCI-H226, 48 h, read-out: Activity
# [18] = system: MDA-MB-435; assay: Growth inhibition of human MDA-MB-435 cells after 48 hrs by SRB assay; settings: MDA-MB-435, 48 h; in short: as §2
# [19] = system: NCI-H322M; assay: Cytotoxicity against human NCI-H322M cells assessed as cell growth at 10^-4 M after 48 hrs by SRB assay; settings: read-out: Activity
# [20] = Cytotoxicity against human Hs 578T cells assessed as cell growth at 10^-6 M after 48 hrs by SRB assay; settings: read-out: Activity; in short: as §3
# [21] = Cytotoxicity against human […] cells assessed as cell growth at 10^-5 M after 48 hrs by SRB assay; settings: RPMI8266, 48 h, read-out: Activity
# [22] = system: HL-60; assay: Growth inhibition of human HL60 cells after 48 hrs by SRB assay; settings: HL-60, 48 h
# In short: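 Leukemia suspension lines grown in RPMI 1640 with 5% FBS, seeded at 5000–40,000 cells/well, and preincubated 24 h at 37 °C, 5% CO2. Compound, stocked in DMSO, given either once at 10^-5 M or at five 10-fold dilutions for 48 h. Settled cells fixed with 80% TCA (final 16%), stained with SRB, and read at 515 nm. GI50 calculated against time-zero and control growth.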
# [23] = system: SK-MEL-28; assay: Cytotoxicity against human SK-MEL-28 cells assessed as cell growth at 10^-6 M after 48 hrs by SRB assay; settings: SK-MEL-28, 48 h, read-out: Activity
# [24] = system: SNB-75; assay: Cytotoxicity against human SNB75 cells assessed as cell growth at 10^-8 M after 48 hrs by SRB assay; settings: SNB-75, 48 h, read-out: Activity
# [25] = system: UACC-257; assay: Growth inhibition of human UACC257 cells after 48 hrs by SRB assay; settings: UACC-257, 48 h; for CC50: read-out: LC50 (the source's name); in short: as §2
SMILES,growth at 100 µM [1],growth at 0.1 µM [2],growth at 100 µM [3],growth at 0.01 µM [4],growth at 100 µM [5],growth at 100 µM [6],GI50 [7],LC50 (concentration killing 50% of cells) [7],TGI [7],growth at 1 µM [8],growth at 1 µM [9],growth at 0.01 µM [10],GI50 [11],TGI [11],CC50 [11],growth at 0.1 µM [12],growth at 100 µM [13],growth at 0.01 µM [14],growth at 100 µM [15],growth at 0.01 µM [16],also measured
COc1ccc(-c2nn3cc(-c4cccc(N)c4)nc3s2)cc1,-31%,100%,-74%,106%,-39%,7%,3.12 µM,87.6 µM,16.6 µM,94%,93%,97%,2.88 µM,29.3 µM,> 100 µM,83%,-29%,99%,-27%,98%,growth at 0.01 µM [17]: 92%; GI50 [18]: 2.58 µM; LC50 [18]: 89.6 µM; TGI [18]: 14.8 µM; growth at 100 µM [19]: -3%; growth at 1 µM [20]: 76%; growth at 10 µM [21]: 6%; GI50 [22]: 1.77 µM; LC50 [22]: > 100 µM; TGI [22]: 37.7 µM; growth at 1 µM [23]: 80%; growth at 0.01 µM [24]: 70%; GI50 [25]: 17.3 µM; TGI [25]: > 100 µM; CC50 [25]: > 100 µM
COc1ccc(-c2nn3cc(-c4ccc(O)cc4O)nc3s2)cc1,2%,96%,-14%,103%,-9%,1%,1.88 µM,> 100 µM,5.17 µM,81%,91%,95%,2.16 µM,15.1 µM,> 100 µM,84%,-4%,94%,-13%,98%,growth at 0.01 µM [17]: 94%; GI50 [18]: 2.61 µM; LC50 [18]: > 100 µM; TGI [18]: 18.6 µM; growth at 100 µM [19]: 11%; growth at 1 µM [20]: 71%; growth at 10 µM [21]: 10%; GI50 [22]: 3.86 µM; LC50 [22]: > 100 µM; TGI [22]: 37.4 µM; growth at 1 µM [23]: 73%; growth at 0.01 µM [24]: 69%; GI50 [25]: 4.98 µM; TGI [25]: 76.4 µM; CC50 [25]: > 100 µM
